The values that follow come from ChEMBL document CHEMBL1148978, “Lignan derivatives and a norditerpene from the seeds of Vitex negundo” (J Nat Prod, 2004).

The source made the active and inactive calls. The rule behind the calls is not given here.

The nature of assay [1]: Antioxidant activity assessed as inhibition of lipid peroxidation at 0.5 mM after 5 days by ferric-thiocyanate method. It counts as functional. The method, boiled down:
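Linoleic acid peroxidation: 2.51% linoleic acid in EtOH mixed with 0.05 M phosphate buffer pH 7.0, EtOH and water. Sample added from 10 mM EtOH stock, 0.5 mM final. Capped vial kept in dark at 40 °C for 5 days. Aliquot diluted in 75% EtOH, ammonium thiocyanate and ferrous chloride in HCl added, A500 read after 3 min. Blank lacks compound.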

The subject of assay [2] is Radical scavenging activity. The assay can be described thus: Antioxidant activity assessed as DPPH radical scavenging activity at 0.02 mM. It counts as functional. The method, boiled down:
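Sample in EtOH (0.02 mM final) added to 0.1 M acetate buffer pH 5.5 plus 0.5 mM DPPH in EtOH. Mixture stood 30 min at room temperature. Modified from a published DPPH method.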

With `COc1cc([C@H]2c3cc(O)c(OC)cc3C=C(C=O)[C@@H]2CO)ccc1O`, the outcome in assay [1] and in assay [2] was Active.
`COc1cc(-c2c3c(cc4cc(OC)c(O)cc24)C(=O)OC3)ccc1O`: the outcome in assay [1] and in assay [2] was Active.
In the case of `COc1cc(-c2c(O)c(C=O)cc3cc(OC)c(O)cc23)ccc1O`, the outcome in assay [1] and in assay [2] was Active.
Regarding `COc1cc(-c2cc(C=O)cc3cc(OC)c(O)cc23)ccc1O`, the result in assay [1] and in assay [2] was Active.
As to `COc1cc(-c2c3c(cc4cc(OC)c(O)cc24)C(=O)NC3)ccc1O`, the result in assay [1] and in assay [2] was Active.
`COc1cc([C@H]2c3c(ccc(O)c3OC)C=C(C=O)[C@@H]2CO)ccc1O`: the result in assay [1] and in assay [2] was Active.
